{
  "source": "ChEMBL document CHEMBL1144522",
  "about": "“Novel C2-C3' N-peptide linked macrocyclic taxoids. Part 2: synthesis and biological activities of docetaxel analogues with a peptide side chain at C2 and their macrocyclic derivatives” (Bioorg Med Chem, 2007)",
  "key": {"KB": {"test_system": "KB", "test": "Cytotoxicity against human KB cells after 72 hrs", "assay_type": "cell-based", "conditions": "for IC50: Homo sapiens, KB; for Activity: human, kb", "in_short": "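Cell proliferation measured after 72 h incubation with compound. IC50 is the drug concentration that inhibits proliferation by 50%. Run by an established literature protocol.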"}, "Tubulin": {"molecular_target": "Tubulin", "test": "(§1) Tubulin interaction assessed as inhibition of cold-induced microtubule disassembly", "assay_type": "protein-complex assay, Homo sapiens", "in_short": "(§2)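 Microtubular protein was purified from mammalian brain. The assay followed the rate of microtubule disassembly. IC50 is the concentration that inhibits that rate by 50%. Run by an established literature protocol.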"}, "Tubulin (Homo sapiens)": {"molecular_target": "Tubulin (Homo sapiens) (UniProt P68371+Q9H4B7+P0DPH7+P68366+Q13509+Q71U36+P04350+Q3ZCM7+P07437+P68363+Q9BQE3+Q6PEY2+Q13885+Q9BVA1+Q9BUF5)", "test": "as §1", "assay_type": "protein-complex assay", "in_short": "as §2"}},
  "note": "Active and inactive are the calls of the source. No cut-off for these calls is given here. *1 amine or outer side, *2 acyl side, *3 side chain or, on linkers, in order; H or OH if unused. Where a SMILES comes first, the peptide text is derived from it. Bridges are numbered along the chain shown (N, C = ends). [ ]: non-standard residue; d: D form. The star is where a group is joined. ξ: configuration not given here. X1 = CC(=O)O[C@@]12COC1C[C@H](O)[C@@]1(C)C(=O)[C@H](O)C3=C(C)[C@@H](OC(=O)[C@H](O)[C@@H](NC(=O)[*:1])c4ccccc4)C[C@@](O)([C@@H](O[*:2])C21)C3(C)C; ξD = NC(CC(=O)O)C(=O)O; OtBu = CC(C)(C)O*",
  "data": [
    {"smiles": "CC(=O)O[C@@]12COC1C[C@H](O)[C@@]1(C)C(=O)[C@H](O)C3=C(C)[C@@H](OC(=O)[C@H](O)[C@@H](NC(=O)N[C@H](C(=O)OCc4ccccc4)C(C)C)c4ccccc4)C[C@@](O)([C@@H](OCc4ccccc4)C21)C3(C)C", "note": "(some centres undefined)", "values": [
      {"measurement": "IC50", "setting": "KB", "value": 4, "unit": "nM"},
      {"measurement": "IC50", "setting": "Tubulin", "value": 800, "unit": "nM"}
    ]},
    {"smiles": "CC(=O)O[C@@]12COC1C[C@H](O)[C@@]1(C)C(=O)[C@H](O)C3=C(C)[C@@H](OC(=O)C(O)[C@@H](NC(=O)N[C@H](C(=O)N4CCC[C@H]4C(=O)NCC(=O)NCC(=O)O)C(C)C)c4ccccc4)C[C@@](O)([C@@H](OC(=O)c4cccc(N)c4)C21)C3(C)C", "note": "(some centres undefined)", "values": [
      {"measurement": "IC50", "setting": "KB", "value": "> 10000", "unit": "nM"},
      {"measurement": "IC50", "setting": "Tubulin", "value": 1000, "unit": "nM"}
    ]},
    {"smiles": "COC(=O)[C@H](CCSC)NC(=O)[C@H](Cc1ccccc1)NC(=O)[C@@H](NC(=O)N[C@@H](c1ccccc1)[C@@H](O)C(=O)O[C@H]1C[C@@]2(O)[C@@H](OCc3ccccc3)C3[C@]4(OC(C)=O)COC4C[C@H](O)[C@@]3(C)C(=O)[C@H](O)C(=C1C)C2(C)C)C(C)C", "note": "(some centres undefined)", "values": [
      {"measurement": "IC50", "setting": "KB", "value": 1100, "unit": "nM"}
    ]},
    {"smiles": "COC(=O)[C@@H](CCSC)NC(=O)[C@H](Cc1ccccc1)NC(=O)[C@@H](NC(=O)N[C@@H](c1ccccc1)[C@@H](O)C(=O)O[C@H]1C[C@@]2(O)[C@@H](OCc3ccccc3)C3[C@]4(OC(C)=O)COC4C[C@H](O)[C@@]3(C)C(=O)[C@H](O)C(=C1C)C2(C)C)C(C)C", "note": "(some centres undefined)", "values": [
      {"measurement": "IC50", "setting": "Tubulin", "value": 2600, "unit": "nM"}
    ]},
    {"smiles": "CC(=O)O[C@@]12COC1C[C@H](O)[C@@]1(C)C(=O)[C@H](O)C3=C(C)[C@@H]4C[C@@](O)([C@@H](OC(=O)CNC(=O)C(CC(=O)OC(C)(C)C)NC(=O)CNC(=O)CNC(=O)[C@@H]5CCCN5C(=O)[C@H](C(C)C)NC(=O)N[C@@H](c5ccccc5)[C@@H](O)C(=O)O4)C21)C3(C)C", "note": "(some centres undefined) (VPGG[ξD](OtBu)G; linker N-C via X1)", "values": [
      {"measurement": "Activity", "setting": "KB", "value": "Non-toxic"}
    ]},
    {"smiles": "CC(=O)O[C@@]12COC1C[C@H](O)[C@@]1(C)C(=O)[C@H](O)C3=C(C)[C@@H](OC(=O)[C@H](O)[C@@H](NC(=O)NCC(=O)N[C@@H](COCc4ccccc4)C(=O)N[C@@H](Cc4ccc(OCc5ccccc5)cc4)C(=O)OCc4ccccc4)c4ccccc4)C[C@@](O)([C@@H](OCc4ccccc4)C21)C3(C)C", "note": "(some centres undefined)", "values": [
      {"measurement": "IC50", "setting": "KB", "value": 90, "unit": "nM"},
      {"measurement": "Activity", "setting": "Tubulin (Homo sapiens)", "value": "inactive"}
    ]},
    {"smiles": "CC(=O)O[C@@]12COC1C[C@H](O)[C@@]1(C)C(=O)[C@H](O)C3=C(C)[C@@H](OC(=O)[C@H](O)[C@@H](NC(=O)OC(C)(C)C)c4ccccc4)C[C@@](O)([C@@H](OC(=O)CN)C21)C3(C)C", "note": "(some centres undefined)", "values": [
      {"measurement": "IC50", "setting": "KB", "value": "> 10000", "unit": "nM"},
      {"measurement": "IC50", "setting": "Tubulin", "value": 51000, "unit": "nM"}
    ]},
    {"smiles": "CC(=O)O[C@@]12COC1C[C@H](O)[C@@]1(C)C(=O)[C@H](O)C3=C(C)[C@@H](OC(=O)C(O)[C@@H](NC(=O)N[C@H](C(=O)N4CCC[C@H]4C(=O)NCC(=O)NCC(=O)OCc4ccccc4)C(C)C)c4ccccc4)C[C@@](O)([C@@H](OC(=O)c4cccc([N+](=O)[O-])c4)C21)C3(C)C", "note": "(some centres undefined)", "values": [
      {"measurement": "IC50", "setting": "KB", "value": "> 10000", "unit": "nM"},
      {"measurement": "IC50", "setting": "Tubulin", "value": 500, "unit": "nM"}
    ]},
    {"smiles": "CC(=O)O[C@@]12COC1C[C@H](O)[C@@]1(C)C(=O)[C@H](O)C3=C(C)[C@@H](OC(=O)[C@H](O)[C@@H](NC(=O)OC(C)(C)C)c4ccccc4)C[C@@](O)([C@@H](OC(=O)[C@@H](NC(=O)[C@@H]4CCCN4C(=O)CNC(=O)CN)C(C)C)C21)C3(C)C", "note": "(some centres undefined)", "values": [
      {"measurement": "Activity", "setting": "KB", "value": "Not Active"},
      {"measurement": "Activity", "setting": "Tubulin (Homo sapiens)", "value": "inactive"}
    ]},
    {"smiles": "CC(=O)O[C@@]12COC1C[C@H](O)[C@@]1(C)C(=O)[C@H](O)C3=C(C)[C@@H](OC(=O)[C@H](O)[C@@H](NC(=O)NCC(=O)N[C@@H](CO)C(=O)N[C@@H](Cc4ccc(O)cc4)C(=O)O)c4ccccc4)C[C@@](O)([C@@H](OCc4ccccc4)C21)C3(C)C", "note": "(some centres undefined)", "values": [
      {"measurement": "IC50", "setting": "KB", "value": 1050, "unit": "nM"},
      {"measurement": "IC50", "setting": "Tubulin", "value": 1000, "unit": "nM"}
    ]},
    {"smiles": "CC(=O)O[C@@]12CO[C@@H]1C[C@H](O)[C@@]1(C)C(=O)[C@H](O)C3=C(C)[C@@H](OC(=O)[C@H](O)[C@@H](NC(=O)OC(C)(C)C)c4ccccc4)C[C@@](O)([C@@H](OC(=O)c4ccccc4)[C@H]21)C3(C)C", "note": "[DOCETAXEL]", "values": [
      {"measurement": "IC50", "setting": "KB", "value": 0.1, "unit": "nM"},
      {"measurement": "IC50", "setting": "Tubulin", "value": 500, "unit": "nM"}
    ]},
    {"smiles": "CC(=O)O[C@@]12COC1C[C@H](O)[C@@]1(C)C(=O)[C@H](O)C3=C(C)[C@@H]4C[C@@](O)([C@@H](OC(=O)CNC(=O)CNC(=O)[C@@H]5CCCN5C(=O)[C@H](C(C)C)NC(=O)N[C@@H](c5ccccc5)[C@@H](O)C(=O)O4)C21)C3(C)C", "note": "(some centres undefined)", "values": [
      {"measurement": "Activity", "setting": "KB", "value": "Non-toxic"}
    ]},
    {"smiles": "CC(=O)O[C@@]12COC1C[C@H](O)[C@@]1(C)C(=O)[C@H](O)C3=C(C)[C@@H](OC(=O)[C@H](O)[C@@H](NC(=O)OC(C)(C)C)c4ccccc4)C[C@@](O)([C@@H](OC(=O)[C@@H]4CCCN4C(=O)CNC(=O)CN)C21)C3(C)C", "note": "(some centres undefined)", "values": [
      {"measurement": "Activity", "setting": "KB", "value": "Not Active"},
      {"measurement": "Activity", "setting": "Tubulin (Homo sapiens)", "value": "inactive"}
    ]},
    {"smiles": "CC(=O)O[C@@]12COC1C[C@H](O)[C@@]1(C)C(=O)[C@H](O)C3=C(C)[C@@H](OC(=O)[C@H](O)[C@@H](NC(=O)OC(C)(C)C)c4ccccc4)C[C@@](O)([C@@H](OC(=O)CNC(=O)CN)C21)C3(C)C", "note": "(some centres undefined)", "values": [
      {"measurement": "Activity", "setting": "KB", "value": "Not Active"},
      {"measurement": "Activity", "setting": "Tubulin (Homo sapiens)", "value": "inactive"}
    ]},
    {"smiles": "CC(=O)O[C@@]12COC1C[C@H](O)[C@@]1(C)C(=O)[C@H](O)C3=C(C)[C@@H](OC(=O)C(O)C(NC(=O)N[C@H](C(=O)N4CCC[C@H]4C(=O)NCC(=O)O)C(C)C)c4ccccc4)C[C@@](O)([C@@H](OCc4ccccc4)C21)C3(C)C", "note": "(some centres undefined)", "values": [
      {"measurement": "IC50", "setting": "KB", "value": "> 10000", "unit": "nM"},
      {"measurement": "IC50", "setting": "Tubulin", "value": 600, "unit": "nM"}
    ]},
    {"smiles": "CC(=O)O[C@@]12COC1C[C@H](O)[C@@]1(C)C(=O)[C@H](O)C3=C(C)[C@@H](OC(=O)[C@H](O)[C@@H](NC(=O)OC(C)(C)C)c4ccccc4)C[C@@](O)([C@@H](OC(=O)CNC(=O)Oc4ccccc4)C21)C3(C)C", "note": "(some centres undefined)", "values": [
      {"measurement": "IC50", "setting": "KB", "value": 90, "unit": "nM"},
      {"measurement": "Activity", "setting": "Tubulin (Homo sapiens)", "value": "inactive"}
    ]},
    {"smiles": "CC(=O)O[C@@]12COC1C[C@H](O)[C@@]1(C)C(=O)[C@H](O)C3=C(C)[C@@H]4C[C@@](O)([C@@H](OC(=O)c5cccc(c5)NC(=O)CNC(=O)CNC(=O)[C@@H]5CCCN5C(=O)[C@H](C(C)C)NC(=O)N[C@@H](c5ccccc5)[C@@H](O)C(=O)O4)C21)C3(C)C", "note": "(some centres undefined)", "values": [
      {"measurement": "Activity", "setting": "KB", "value": "Non-toxic"}
    ]}
  ]
}
